The values that follow come from ChEMBL document CHEMBL1158769, “Macrophage activating effects of new alkamides from the roots of Echinacea species” (J Nat Prod, 2005).

≈ marks a conversion by molar mass, not a printed value.

Data set [1] can be described thus: Toxicity in mouse RAW264.7 cells by MTT assay. Format: cell-based. Particulars: read-out: TD50 (the source's name). In short, it runs like this: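 RAW 264.7 cells exposed to a range of alkamide concentrations for 24 h, or for 4 h followed by 24 h in fresh medium. Cells washed, labeled with MTT for 4 h, lysed in DMSO, formazan read at A540. Viability = Exp-OD/Control-OD × 100%, with control at the same cell number.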

A further data set relates to RAW264.7. Kind of data set: Inhibition of LPS-stimulated NO production in mouse RAW264.7 cells. The class given is functional. Particulars: read-out: ID50 (the source's name). In short, it runs like this: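 In some runs the compound medium was removed and the cells washed before LPS. Supernatant nitrite measured by Griess reagent at A550. Relative NO = (Exp-OD − Control-OD)/(LPS-OD − Control-OD) × 100%.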

With `CCCCCCC/C=C/C=C/C(=O)NCC(C)C`, the CC50 in data set [1] amounted to 12.5 µg/mL (≈ 49.7 µM). In the data set on RAW264.7, the IC50 amounted to 6 µg/mL (≈ 23.9 µM).

As for `C/C=C/C=C\CC/C=C/C=C/C(=O)NCC(C)C`, the CC50 in data set [1] was 50 µg/mL (≈ 202 µM). Besides, the IC50 with RAW264.7 is 6 µg/mL (≈ 24.3 µM).

On to `C/C=C\C=C/CC/C=C/C=C/C(=O)NCC(C)C`, for which, in data set [1], the CC50 worked out at 50 µg/mL (≈ 202 µM). Moreover, the IC50 with RAW264.7 was 6 µg/mL (≈ 24.3 µM).
